Assay results taken from ChEMBL document CHEMBL3286263, “Bazedoxifene-scaffold-based mimetics of solomonsterols A and B as novel pregnane X receptor antagonists” (J Med Chem, 2014).
The source made the active and inactive calls. The rule behind the calls is not given here.

Assays:
[1] = molecular target: T1, Nuclear receptor subfamily 1 group I member 2 (Homo sapiens, UniProt O75469); assay: Agonist activity at human PXR transfected in human HepG2 cells co-transfected with pSG5-RXR/pCMV-beta-galactosidase/p(CYP3A4)-TK-Luc at 10 uM after 18 hrs by luciferase reporter gene assay; assay type: cell-based; conditions: hepg2, 18 h
T1 sequence (O75469 whole entry): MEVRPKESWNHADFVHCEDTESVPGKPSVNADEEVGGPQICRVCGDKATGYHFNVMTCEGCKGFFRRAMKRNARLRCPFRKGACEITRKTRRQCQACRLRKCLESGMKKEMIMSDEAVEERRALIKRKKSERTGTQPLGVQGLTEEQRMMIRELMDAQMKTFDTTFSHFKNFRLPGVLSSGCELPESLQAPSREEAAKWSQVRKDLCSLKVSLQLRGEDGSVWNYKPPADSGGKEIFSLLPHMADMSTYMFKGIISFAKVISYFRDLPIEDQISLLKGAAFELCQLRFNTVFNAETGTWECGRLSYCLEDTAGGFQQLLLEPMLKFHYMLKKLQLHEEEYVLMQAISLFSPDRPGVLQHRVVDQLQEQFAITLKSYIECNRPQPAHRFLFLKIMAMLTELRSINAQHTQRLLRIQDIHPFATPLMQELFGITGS
Summary of the method: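 HepG2 seeded 5x10^4 cells/well in MEM/10% FBS, transfected (Fugene HD) with pSG5hPXR, pSG5-RXR, pCMV-β-galactosidase and PXRE luciferase reporter. At 24 h post-transfection, treated 18 h with compounds at 10 µM; rifaximin and solomonsterol A (10 µM) as reference agonists. Lysate luciferase read, normalised to β-galactosidase activity.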

[2] = molecular target: T1, Nuclear receptor subfamily 1 group I member 2; assay: Antagonist activity at human PXR transfected in human HepG2 cells co-transfected with pSG5-RXR/pCMV-beta-galactosidase/p(CYP3A4)-TK-Luc assessed as inhibition of rifaximin-induced transactivation at 50 uM after 18 hrs by luciferase reporter gene assay; assay type: cell-based; conditions: hepg2, 18 h
Summary of the method: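 HepG2 transiently transfected with hPXR, RXR, β-galactosidase and PXRE-luciferase vectors; 24 h later exposed 18 h to rifaximin 10 µM plus compound at 50 µM. Luciferase in lysate measured and divided by β-galactosidase activity to correct for transfection efficiency.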

HepG2 [3] = assay: Cytotoxicity against human HepG2 cells transfected with pSG5-PXR/pSG5-RXR/pCMV-beta-galactosidase/p(CYP3A4)-TK-Luc at 50 uM; assay type: ADME, cell-based; conditions: hepg2, 50 µM
Summary of the method: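 Transfected HepG2 cells given rifaximin 10 µM plus compound at 50 µM for 18 h; cytotoxicity judged by morphological analysis.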

[4] = molecular target: T1, Nuclear receptor subfamily 1 group I member 2; assay: Antagonist activity at PXR in human HepG2 cells assessed as inhibition of rifaximin-induced CYP3A4 mRNA expression at 50 uM after 18 hrs by real time-PCR analysis; assay type: cell-based; conditions: hepg2, 18 h
Summary of the method: (§1)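 HepG2 seeded 5x10^5 cells/well, grown to about 70% confluence, serum-starved 24 h, then treated 18 h with rifaximin 10 µM alone or with compound at 50 µM. PXR and CYP3A4 mRNA by real-time PCR in triplicate (40 cycles), normalised to GAPDH, 2^-ΔΔCt relative to untreated cells; mean of two experiments.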

[5] = molecular target: T1, Nuclear receptor subfamily 1 group I member 2; assay: Antagonist activity at human PXR transfected in human HepG2 cells co-transfected with pSG5-RXR/pCMV-beta-galactosidase/p(CYP3A4)-TK-Luc assessed as inhibition of rifaximin-induced transactivation after 18 hrs by luciferase reporter gene assay; assay type: cell-based; conditions: for inhibition (INH): human, hepg2, 18 h
Summary of the method: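 PXR/RXR/β-gal/PXRE-luciferase-transfected HepG2 cells, 24 h post-transfection, co-treated 18 h with 10 µM rifaximin and compound at 10, 25 and 50 µM. β-galactosidase-normalised luciferase signal used to fit concentration-response curves for IC50.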

HepG2 [6] = assay: Downregulation of PXR mRNA expression in rifaximin-treated human HepG2 cells at 50 uM after 18 hrs by real time-PCR analysis; assay type: functional, cell-based; summary of the method: as §1
[7] = molecular target: T1, Nuclear receptor subfamily 1 group I member 2; assay: Antagonist activity at human PXR transfected in African green monkey CV1 cells assessed as inhibition of SR12813-induced transactivation after 24 hrs by luciferase reporter gene assay; assay type: cell-based, CV-1
[8] = molecular target: T1, Nuclear receptor subfamily 1 group I member 2; assay: Antagonist activity at PXR (unknown origin) transfected in human HepG2 cells assessed as inhibition of rifampicin-induced reporter gene transcription; assay type: cell-based

Row | Structure (SMILES) | Activity [1] | inhibition (INH) [2] | further results
1 | C[C@H](CCCOS(=O)(=O)[O-])[C@H]1CC[C@H]2[C@@H]3CC[C@H]4C[C@H](OS(=O)(=O)[O-])[C@@H](OS(=O)(=O)[O-])C[C@]4(C)[C@H]3CC[C@]12C.[Na+].[Na+].[Na+] [SOLOMONSTEROL A] | Active | – | –
2 | CCCn1c(-c2ccc(O)c(O)c2)c(C)c2cc(O)ccc21 | – | Active | Activity (HepG2 [3]): Toxic
3 | COc1ccc2c(c1)c(C)c(-c1ccc(OC)c(OC)c1)n2C | – | Active | Activity (HepG2 [3]): Toxic
4 | Cc1c(-c2ccc(O)c(O)c2)[nH]c2ccc(OCCCO)cc12 | Not Active | Active | inhibition (INH) [4]: Active; IC50 [5]: 14 µM; inhibition (INH) [5]: Dose-dependent effect; Activity (HepG2 [6]): Active
5 | Cc1c(-c2ccc(OS(=O)(=O)[O-])cc2)[nH]c2ccc(OCCOS(=O)(=O)[O-])cc12.[Na+].[Na+] | Not Active | Not Active | –
6 | Cc1c(-c2ccc(O)cc2)[nH]c2ccc(OCCO)cc12 | Not Active | Active | –
7 | O=c1oc2cc(O)ccc2c2oc3cc(O)ccc3c12 [COUMESTROL] | – | – | IC50 [7]: 12 µM
8 | Cc1c(-c2ccc(O)c(O)c2)n(C)c2ccc(O)cc12 | – | Active | Activity (HepG2 [3]): Toxic
9 | Cc1ccc(SC(=O)c2c(C)noc2-c2cc(C)on2)cc1 | – | – | IC50 [8]: 0.85 µM
10 | Cc1c(-c2ccc(OS(=O)(=O)[O-])cc2)[nH]c2ccc(OCCCOS(=O)(=O)[O-])cc12.[Na+].[Na+] | Not Active | Not Active | –
11 | Cc1c(-c2ccc(O)c(O)c2)[nH]c2ccc(OCCO)cc12 | Not Active | Active | –
12 | Cc1c(-c2ccc(OS(=O)(=O)[O-])c(OS(=O)(=O)[O-])c2)[nH]c2ccc(OCCCOS(=O)(=O)[O-])cc12.[Na+].[Na+].[Na+] | Not Active | Not Active | –

The next lines start with results.

Row | Activity [1] | inhibition (INH) [2] | Structure (SMILES) | further results
13 | Not Active | Active | Cc1c(-c2ccc(O)cc2)[nH]c2ccc(O)cc12 | –
14 | Not Active | Active | Cc1c(-c2ccc(O)c(O)c2)[nH]c2ccc(O)cc12 | inhibition (INH) [4]: Active; IC50 [5]: 11 µM; inhibition (INH) [5]: Dose-dependent effect; Activity (HepG2 [6]): Active
15 | Not Active | Not Active | Cc1c(-c2ccc(OS(=O)(=O)[O-])c(OS(=O)(=O)[O-])c2)[nH]c2ccc(OS(=O)(=O)[O-])cc12.[Na+].[Na+].[Na+] | –
16 | Not Active | Not Active | Cc1c(-c2ccc(OS(=O)(=O)[O-])cc2)[nH]c2ccc(OS(=O)(=O)[O-])cc12.[Na+].[Na+] | –
17 | Not Active | Active | Cc1c(-c2ccc(O)cc2)[nH]c2ccc(OCCCO)cc12 | –
18 | Active | – | CO[C@H]1/C=C/O[C@@]2(C)Oc3c(C)c(O)c4c(O)c(c5c(nc6cc(C)ccn65)c4c3C2=O)NC(=O)/C(C)=C\C=C\[C@H](C)[C@H](O)[C@@H](C)[C@@H](O)[C@@H](C)[C@H](OC(C)=O)[C@@H]1C [RIFAXIMIN] | –
19 | – | Active | COc1ccc2[nH]c(-c3ccc(OC)c(OC)c3)c(C)c2c1 | Activity (HepG2 [3]): Non-toxic
20 | – | Active | Cc1c(-c2ccc(O)c(O)c2)n(Cc2ccccc2)c2ccc(O)cc12 | Activity (HepG2 [3]): Toxic
